This note sets out measurements from ChEMBL document CHEMBL4004835, “Discovery of Novel Disruptor of Silencing Telomeric 1-Like (DOT1L) Inhibitors using a Target-Specific Scoring Function for the (S)-Adenosyl-l-methionine (SAM)-Dependent Methyltransferase Family” (J Med Chem, 2017).

Activity calls are given as the source filed them. The calls are words filed in the database; no cut-off is given here.

The subject of assay [1] is MV4-11. In words: Induction of apoptosis in human MV4-11 cells assessed as early apoptotic cells at 25 uM after 72 hrs by annexin V/FITC and propidium iodide staining-based flow cytometric analysis (reference value: 5.66 %). Type of assay: functional. For orientation: A flow cytometer gives signals particle by particle.
The target of assay [2] is Protein arginine N-methyltransferase 5 (Homo sapiens) (UniProt O14744). Briefly: Inhibition of PRMT5 (unknown origin) at 50 and 100 uM preincubated for 15 mins followed by substrate and [3H]-SAM addition for 60 mins measured after further 60 mins flashplate assay. Summed up:
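In modified Tris buffer, enzyme preincubated 15 min at room temperature; substrate and [3H]SAM added for 60 min at room temperature; stopped with cold SAM; transferred to a Flashplate for 60 min, washed 3× with water plus 0.1% Tween-20, read by MicroBeta.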

In assay [3] the test system is MV4-11. In words: Induction of apoptosis in human MV4-11 cells assessed as necrotic cells at 12.5 uM after 72 hrs by annexin V/FITC and propidium iodide staining-based flow cytometric analysis (reference value: 0.04 %). Type of assay: functional.
For assay [4], the system named is MV4-11. In words: Induction of apoptosis in human MV4-11 cells assessed as late apoptotic cells at 12.5 uM after 72 hrs by annexin V/FITC and propidium iodide staining-based flow cytometric analysis (reference value: 4.02 %). The class given is functional.
Assay [5] relates to MV4-11. Briefly: Induction of apoptosis in human MV4-11 cells assessed as necrotic cells at 25 uM after 72 hrs by annexin V/FITC and propidium iodide staining-based flow cytometric analysis (reference value: 0.04 %). The class given is functional.
For assay [6], the system named is MV4-11. Briefly: Induction of cell cycle arrest in human MV4-11 cells assessed as accumulation at G1 phase at 12.5 uM after 48 hrs by propidium iodide/RNase-staining based flow cytometric analysis (reference value: 68.16 %). Type of assay: functional. Summed up:
(§1)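 MV4-11 cells (2 × 10^6) seeded in 12-well dishes, treated with different concentrations for 48 h, processed with a PI/RNase staining kit and analysed for cell-cycle distribution by FACSCalibur flow cytometry.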

Assay [7] has as its target T1, Histone-lysine N-methyltransferase, H3 lysine-79 specific (Homo sapiens, UniProt Q8TEK3). In words: Inhibition of N-terminal 6His-tagged human DOT1L (1 to 416 residues) expressed in Escherichia coli BL21(DE3) at 50 uM using histone H3 as substrate preincubated for 15 mins followed by SAM addition measured after 60 mins by AlphaLISA assay. Summed up: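 DOT1L (80 nM final) preincubated with compound 15 min at 25 °C; SAM 1 mM and oligonucleosomes 0.25 ng/μL added in 50 mM Tris-HCl pH 8.0, 150 mM NaCl, 3 mM MgCl2, 0.1% BSA, 60 min at 25 °C; stopped with high-salt buffer; H3K79me2 detected with anti-H3 acceptor beads, biotinylated antibody, then streptavidin donor beads.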
In general terms: Alpha assays give light when donor and acceptor beads are brought close together.

Assay [8] deals with MV4-11. Briefly: Induction of apoptosis in human MV4-11 cells assessed as necrotic cells at 6.25 uM after 72 hrs by annexin V/FITC and propidium iodide staining-based flow cytometric analysis (reference value: 0.04 %). Type of assay: functional.
Assay [9] concerns MV4-11. Briefly: Induction of apoptosis in human MV4-11 cells assessed as viable cells at 12.5 uM after 72 hrs by annexin V/FITC and propidium iodide staining-based flow cytometric analysis (reference value: 90.3 %). Type of assay: functional. The settings on record: MV4-11, 72 h, read-out: Activity.
The test system of assay [10] is HL-60. In words: Cytotoxicity against human HL60 cells assessed as reduction in cell viability after 72 hrs by alamar blue assay. Type of assay: functional, cell-based. As to conditions: HL-60, 72 h. The method in brief:
(§2)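 Cells cultured in RPMI 1640 with 10% FBS and 1% penicillin/streptomycin, treated with a range of concentrations or equal DMSO, 37 °C, 5% CO2, 72 h. Viability read by alamar blue (ex 544/em 590 nm); percent proliferation and IC50 curve fitted.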
Background: Resazurin is reduced to fluorescent resorufin, in cell work by metabolically active cells.

Assay [11] addresses T1, Histone-lysine N-methyltransferase, H3 lysine-79 specific. In words: Inhibition of N-terminal 6His-tagged human DOT1L (1 to 416 residues) expressed in Escherichia coli BL21(DE3) at 50 and 100 uM preincubated for 15 mins followed by [3H]-SAM addition measured after 120 mins by radioactive methylation assay. Summed up:
(§3)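 DOT1L and compound preincubated 15 min at room temperature; oligonucleosome and 3H-SAM added; reaction 120 min at room temperature, stopped with cold SAM; transferred to 0.5% PEI-pretreated filter plate, washed 3× with water, read by liquid scintillation counting.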

Assay [12] deals with MV4-11. Briefly: Induction of apoptosis in human MV4-11 cells assessed as viable cells at 6.25 uM after 72 hrs by annexin V/FITC and propidium iodide staining-based flow cytometric analysis (reference value: 90.3 %). Type of assay: functional. The settings on record: MV4-11, 72 h, read-out: Activity.
Assay [13] has as its system MV4-11. In words: Induction of apoptosis in human MV4-11 cells assessed as early apoptotic cells at 6.25 uM after 72 hrs by annexin V/FITC and propidium iodide staining-based flow cytometric analysis (reference value: 5.66 %). Type of assay: functional.
Assay [14] deals with MV4-11. Briefly: Induction of cell cycle arrest in human MV4-11 cells assessed as accumulation at G2 phase at 6.25 uM after 48 hrs by propidium iodide/RNase-staining based flow cytometric analysis (reference value: 7.44 %). The class given is functional. The method in brief: as §1
The subject of assay [15] is Kasumi 1. Briefly: Cytotoxicity against human Kasumi-1 cells assessed as reduction in cell viability after 72 hrs by alamar blue assay. The class given is functional, cell-based. The settings on record: Kasumi 1, 72 h. Summed up:
as §2

Assay [16] addresses T1, Histone-lysine N-methyltransferase, H3 lysine-79 specific. In words: Inhibition of N-terminal 6His-tagged human DOT1L (1 to 416 residues) expressed in Escherichia coli BL21(DE3) at 50 uM preincubated for 15 mins followed by [3H]-SAM addition measured after 120 mins by radioactive methylation assay. Summed up: as §3
Assay [17] relates to MV4-11. Briefly: Induction of apoptosis in human MV4-11 cells assessed as early apoptotic cells at 12.5 uM after 72 hrs by annexin V/FITC and propidium iodide staining-based flow cytometric analysis (reference value: 5.66 %). Type of assay: functional.
For assay [18], the system named is MV4-11. In words: Induction of apoptosis in human MV4-11 cells assessed as viable cells at 50 uM after 72 hrs by annexin V/FITC and propidium iodide staining-based flow cytometric analysis (reference value: 90.3 %). Type of assay: functional. As to conditions: MV4-11, 72 h, read-out: Activity.
The test system of assay [19] is MV4-11. Briefly: Induction of cell cycle arrest in human MV4-11 cells assessed as accumulation at G1 phase at 50 uM after 48 hrs by propidium iodide/RNase-staining based flow cytometric analysis (reference value: 68.16 %). Type of assay: functional. The method in brief:
as §1

T1 sequence (Q8TEK3 whole entry, looked up, the tested form may be a part): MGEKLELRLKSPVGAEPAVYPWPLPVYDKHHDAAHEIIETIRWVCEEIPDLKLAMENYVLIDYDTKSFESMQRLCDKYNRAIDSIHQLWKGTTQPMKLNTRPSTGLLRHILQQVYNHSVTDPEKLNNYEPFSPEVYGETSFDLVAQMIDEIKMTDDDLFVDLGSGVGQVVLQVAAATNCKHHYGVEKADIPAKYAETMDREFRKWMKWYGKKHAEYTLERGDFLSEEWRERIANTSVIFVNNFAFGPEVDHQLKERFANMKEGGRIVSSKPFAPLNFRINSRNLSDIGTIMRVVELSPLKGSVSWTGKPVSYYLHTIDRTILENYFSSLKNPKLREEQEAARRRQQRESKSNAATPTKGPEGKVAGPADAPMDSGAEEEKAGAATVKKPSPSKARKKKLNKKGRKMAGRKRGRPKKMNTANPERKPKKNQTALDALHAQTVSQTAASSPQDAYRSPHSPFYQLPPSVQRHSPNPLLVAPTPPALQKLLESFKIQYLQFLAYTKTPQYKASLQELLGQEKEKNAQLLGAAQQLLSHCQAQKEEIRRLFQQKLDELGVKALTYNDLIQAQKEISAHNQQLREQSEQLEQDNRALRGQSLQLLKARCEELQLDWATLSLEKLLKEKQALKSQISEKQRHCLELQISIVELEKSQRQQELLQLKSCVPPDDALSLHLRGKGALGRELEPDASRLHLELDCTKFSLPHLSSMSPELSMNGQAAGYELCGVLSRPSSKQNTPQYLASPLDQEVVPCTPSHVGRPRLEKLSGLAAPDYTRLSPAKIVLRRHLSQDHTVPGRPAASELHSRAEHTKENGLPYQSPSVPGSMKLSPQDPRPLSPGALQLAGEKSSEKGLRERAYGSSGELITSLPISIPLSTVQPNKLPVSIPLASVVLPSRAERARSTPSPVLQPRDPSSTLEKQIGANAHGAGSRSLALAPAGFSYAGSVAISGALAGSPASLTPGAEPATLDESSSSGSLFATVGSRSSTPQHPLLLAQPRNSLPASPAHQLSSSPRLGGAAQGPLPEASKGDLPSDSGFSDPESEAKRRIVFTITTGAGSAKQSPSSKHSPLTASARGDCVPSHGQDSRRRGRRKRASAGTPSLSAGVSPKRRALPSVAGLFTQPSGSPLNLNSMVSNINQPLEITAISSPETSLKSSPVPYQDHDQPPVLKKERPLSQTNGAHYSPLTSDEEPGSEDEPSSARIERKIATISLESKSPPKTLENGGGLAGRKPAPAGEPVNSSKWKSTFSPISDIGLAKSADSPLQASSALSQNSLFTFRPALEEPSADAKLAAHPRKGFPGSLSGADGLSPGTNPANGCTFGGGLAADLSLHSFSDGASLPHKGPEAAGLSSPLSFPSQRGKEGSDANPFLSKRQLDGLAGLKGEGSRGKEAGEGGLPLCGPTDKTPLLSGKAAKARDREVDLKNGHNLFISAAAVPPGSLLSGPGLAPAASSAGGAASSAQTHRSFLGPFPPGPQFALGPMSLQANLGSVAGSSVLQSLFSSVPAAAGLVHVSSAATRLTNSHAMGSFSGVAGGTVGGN
Protein arginine N-methyltransferase 5 (Homo sapiens), sequence (O14744 whole entry): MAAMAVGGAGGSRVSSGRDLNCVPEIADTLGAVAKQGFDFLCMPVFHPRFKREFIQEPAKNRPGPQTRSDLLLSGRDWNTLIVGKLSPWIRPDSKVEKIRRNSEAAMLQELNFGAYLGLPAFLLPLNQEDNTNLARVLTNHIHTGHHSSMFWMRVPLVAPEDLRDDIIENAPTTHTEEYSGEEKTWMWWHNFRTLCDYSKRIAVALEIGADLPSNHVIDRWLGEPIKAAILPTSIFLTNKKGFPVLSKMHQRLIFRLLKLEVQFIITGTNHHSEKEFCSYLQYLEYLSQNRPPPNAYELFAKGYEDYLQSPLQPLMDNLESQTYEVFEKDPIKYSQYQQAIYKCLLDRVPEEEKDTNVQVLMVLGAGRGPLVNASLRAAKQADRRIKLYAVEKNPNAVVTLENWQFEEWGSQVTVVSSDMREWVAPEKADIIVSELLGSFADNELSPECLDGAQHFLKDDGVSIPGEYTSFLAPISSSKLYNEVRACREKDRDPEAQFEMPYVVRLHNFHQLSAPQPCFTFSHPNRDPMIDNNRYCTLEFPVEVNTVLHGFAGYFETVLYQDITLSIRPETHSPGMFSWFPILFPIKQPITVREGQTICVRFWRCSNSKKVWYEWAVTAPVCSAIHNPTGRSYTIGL

With `Fc1cccc(-c2nn3c(Cn4nnc5ccccc54)nnc3s2)c1`, the Activity in assay [1] came to 58.2%; in assay [3], 3.8%; in assay [4], 35.5%; in assay [5], 1.6%; in assay [6], 70.27%; in [8], 1.37%. For the same compound, the Activity amounted to 49.5% in assay [13], 5.8% in assay [14], 50.1% in [17] and 82.24% in assay [19]. The inhibition is < 40% in [2], > 40% in assay [7] and 68% in assay [16]. Moreover, the viability at 12.5 µM in assay [9] was 10.6%. Further, the IC50 in assay [10] and in [15] was > 200 µM throughout. Also, the inhibition entry in assay [11] is “Active”. The viability at 6.25 µM in assay [12] amounted to 24.2%. The viability at 50 µM in assay [18] stood at 3.75%.

What is called inhibition is the drop in the measured response relative to a control, in per cent. As a reminder, the IC50 is the concentration that inhibits the measured activity by half.
